Assay results of several laboratories.
Organism: Bacillus subtilis
Read-out: microbial growth

O=C1NC(=S)N/C1=C\c1c2ccccc2c(-c2ccc(N(c3ccccc3)c3ccccc3)cc2)c2ccccc12 — MIC (broth dilution; ATCC6633): > 1000 µg/mL
CN(/N=C/c1cn(-c2ccc(C(=O)O)cc2)nc1-c1cccc(F)c1)c1ccccc1 — MIC (ATCC6623): 12.5 µg/mL
O=C(O)c1cc(O)c(O)c(OC(=O)c2cc(O)c(O)c(O)c2)c1 — MIC (broth dilution; ATCC6633): > 200 µM
C[n+]1c(/C=C/c2c[nH]c3ccccc23)cc(/C=C2\Sc3ccccc3N2CCCN2CCOCC2)c2ccccc21.[I-] — MIC (broth dilution; 168): 8 µg/mL
O=C(O)CN1C(=O)/C(=C/c2c3ccccc3c(-c3ccc(N(c4ccccc4)c4ccccc4)cc3)c3ccccc23)NC1=S — MIC (broth dilution; ATCC6633): > 1000 µg/mL
O=C(O)c1ccc(-n2cc(/C=N/Nc3ccc(F)cc3)c(-c3ccc(F)cc3)n2)cc1 — MIC (ATCC6623): 25 µg/mL
Cc1cc(/C=C2\Sc3ccccc3N2CCCN2CCCCC2)c2ccccc2[n+]1C.[I-] — MIC (broth dilution; 168): 8 µg/mL
CC1(C)S[C@@H]2[C@H](NC(=O)[C@H](N)c3ccccc3)C(=O)N2[C@H]1C(=O)O — MIC (broth dilution; BS01): 0.13 µg/mL
O=C(O)c1ccc(-n2cc(/C=N/Nc3c(F)c(F)cc(F)c3F)c(-c3cccc(F)c3)n2)cc1 — MIC (ATCC6623): 12.5 µg/mL
Fc1ccccc1NCc1ccc(Oc2ccccn2)cc1 — MIC: 1.8 µg/mL
CCCCCC/C=C\CCCCCCCCCc1cc(O)cc(O)c1 — MIC (broth dilution; 168): > 64 µg/mL
NC[C@H]1O[C@H](O[C@H]2[C@H](O)[C@@H](O[C@H]3O[C@H](CO)[C@@H](O)[C@H](N)[C@H]3O)[C@H](N)C[C@@H]2N)[C@H](N)C[C@@H]1O — MIC (168): 1.2 µg/mL
CCCCC[P+](/C=C(/c1ccccc1)c1cc(Cl)ccc1O)(CCCCC)CCCCC — MIC (21 h): ~2 µM
CC1CCN(CCCN2/C(=C/c3cc[n+](C)c4ccccc34)Sc3ccccc32)CC1.[I-] — MIC (broth dilution; 168): 4 µg/mL
CCCCCCC[P+](/C=C(/c1ccccc1)c1cc(Cl)ccc1O)(CCCCCCC)CCCCCCC — MIC (21 h): 10 µM
O=C(O)CN1C(=O)/C(=C/c2c3ccccc3c(-c3ccc(N(c4ccccc4)c4ccccc4)cc3)c3ccccc23)SC1=S — MIC (broth dilution; ATCC6633): > 1000 µg/mL
COc1ccc(NCc2ccc(Oc3ccccn3)cc2)cc1 — MIC: > 6.24 µg/mL
O=C(O)c1ccc(-n2cc(/C=N/Nc3cccc(Br)c3)c(-c3ccc(F)cc3)n2)cc1 — MIC (ATCC6623): 12.5 µg/mL
Fc1ccc(NCc2ccc(Oc3ccccn3)cc2)cc1 — MIC: 1.6 µg/mL
CC(=O)NCN1N=C(C)C(=NNn2c(-c3ccccc3)nc3ccccc3c2=O)C1=O — MIC (broth dilution; 24 h): 59.9 µM
